Laboratory results taken from ChEMBL document CHEMBL1133551, “Non-depolarizing neuromuscular blocking activity of bisquaternary amino di- and tripeptide derivatives” (J Med Chem, 2000).
One block for each molecule: values may come before it.

How the values were obtained:
Felis catus [1] = experiment: Recovery time (25-75 %) measured for NMB activity in anesthetized cats; format: functional, organism-based
How it was run: (§1)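 Anesthetized, ventilated cats, tibialis anterior twitch evoked by sciatic nerve stimulation at 0.1 Hz; iv doses giving 80-95% block. Onset is injection to the first maximally depressed twitch. Duration is injection to 90% spontaneous recovery relative to predrug twitch.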

Monkey [2] = experiment: Recovery time (25-75 %) measured for NMB activity in anesthetized rhesus monkeys; format: functional, organism-based; settings: Cercopithecidae
How it was run: (§2)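 Anesthetized, ventilated Rhesus monkeys; iv dosing at 3 × the 90% blocking dose. Onset is injection to the first maximally depressed twitch. Duration is injection to 90% spontaneous recovery versus predrug twitch.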

Felis catus [3] = experiment: Duration (90%) measured for NMB activity in anesthetized cats; format: functional; how it was run: as §1
Monkey [4] = experiment: Duration (90%) measured for NMB activity in anesthetized rhesus monkeys; format: functional, Cercopithecidae; how it was run: as §2
Felis catus [5] = experiment: Inhibition of superior cervical nerve-induced contractions of the nictitating membrane in anesthetized cats; Pre- and post-block increases in twitch tension and short-lived muscle fasciculations 20-30 s after dosing; format: functional, organism-based
How it was run: (§3)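 Anesthetized cats. Every 100 s the vagus nerve was stimulated for 10 s at 2-5 Hz to evoke bradycardia, and the cervical sympathetic nerve was stimulated to evoke nictitating membrane contraction. Near the end of experiments, logarithmically increasing iv doses were given at 100-s intervals. Doses giving 50% block were obtained by regression and interpolation.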

Felis catus [6] = experiment: Inhibitory potency in anesthetized cats; format: functional
How it was run: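 Cats of either sex (1.9-2.6 kg), anesthetized i.p. with α-chloralose 80 mg/kg plus pentobarbitone 5 mg/kg and ventilated with room air, 37 ± 1 °C. Sciatic nerve stimulated at 0.1 Hz (0.25-ms supramaximal pulses), tibialis anterior twitch recorded. Increasing doses given iv (jugular) at 30-60-min intervals.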

Gallus gallus [7] = species: Gallus gallus; experiment: Dose causing 50% block of muscle twitch in isolated chick biventer cervicis muscle (Increase in baseline tension); settings: Muscle tissue, read-out: ED50 (the source's name)
Monkey [8] = experiment: Onset time was measured for NMB activity in anesthetized rhesus monkeys; format: functional, Cercopithecidae; how it was run: as §2
Felis catus [9] = experiment: Onset time was measured for NMB activity in anesthetized cats; format: functional; how it was run: as §1
Monkey [10] = experiment: Inhibitory potency in anesthetized rhesus monkeys; format: functional; settings: Cercopithecidae, in Macaca mulatta
Felis catus [11] = experiment: Inhibitory potency in anesthetized cats, and Onset time is reported; format: functional
How it was run: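 Anesthetized cats (alpha-chloralose/pentobarbitone i.p., ventilated, 37 ± 1 °C). Tibialis anterior twitch evoked via sciatic nerve at 0.1 Hz, 0.25-ms supramaximal pulses. Increasing i.v. (jugular) doses at 30-60-min intervals. ED50 interpolated from log dose lines over 15-85% block. Onset, from injection to first maximally depressed twitch, measured at doses giving 80-95% block.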

Gallus gallus [12] = species: Gallus gallus; experiment: -logED50 value for chick biventer determined.; format: functional
How it was run: (§4)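 Isolated chick biventer cervicis nerve-muscle preparation; bath fluid gassed with 5% CO2 in O2, pH 7.4. Motor nerves stimulated at 0.1 Hz with 0.2-ms rectangular pulses at supramaximal voltage to give indirect twitches. Concentration-twitch inhibition lines fitted by least squares, and the concentration producing 50% twitch block (µM) was read off.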

[13] = Dose causing 50% block of muscle twitch in isolated chick biventer cervicis muscle (Increase in baseline tension); settings: Gallus gallus, Muscle tissue; read-out: ED50 (the source's name)
Felis catus [14] = experiment: Inhibition of superior cervical nerve-induced contractions of the nictitating membrane in anesthetized cats; format: functional
How it was run: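 Cats of either sex (1.9-2.6 kg), anesthetized with i.p. alpha-chloralose 80 mg/kg plus pentobarbitone 5 mg/kg, ventilated to keep arterial pH 7.3-7.4, 37 ± 1 °C. Nictitating membrane contractions evoked by cervical sympathetic nerve stimulation, recorded every 100 s. Logarithmically increasing doses injected into the jugular vein at 100-s intervals; 50%-blocking dose obtained by regression and interpolation.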

Felis catus [15] = experiment: Inhibition of stimulated vagus nerve-induced bradycardia in anesthetized cats; format: functional; how it was run: as §3
Felis catus [16] = species: Felis catus; experiment: Inhibition of superior cervical nerve-induced contractions of the nictitating membrane; format: functional; how it was run: as §3
Felis catus [17] = species: Felis catus; experiment: Inhibition of stimulated vagus nerve-induced bradycardia; format: functional; how it was run: as §3
Gallus gallus [18] = species: Gallus gallus; experiment: (§5) Dose causing 50% block of muscle twitch in isolated chick biventer cervicis muscle; format: functional, Muscle tissue; how it was run: as §4
[19] = as §5; format: functional; settings: Gallus gallus, Muscle tissue; read-out: ED50 (the source's name); how it was run: as §4

EC50 (Gallus gallus [7]): 540 nM
SMILES: C[N+](C)(C)CCOC(=O)CCC(=O)OCC[N+](C)(C)C [SUXAMETHONIUM]
Recovery (Felis catus [1]): 1.9 min
Recovery (Monkey [2]): 2.9 min
Duration (Felis catus [3]): 5.7 min
Duration (Monkey [4]): 9.7 min
ED50 (Felis catus [5]): Pre- and post-block increases in twitch tension and short-lived muscle fasciculations 20-30 s after dosing
ED50 (Felis catus [6]): 0.11 µmol/kg
Onset (Monkey [8]): 1.5 min
Onset (Felis catus [9]): 1.7 min
ED90 (Monkey [10]): 5.04 µmol/kg

EC50 (Gallus gallus [7]): 410 nM
SMILES: COc1ccc(CC2c3cc(OC)c(OC)cc3CC[N+]2(C)CCC(=O)OCCCCCOC(=O)CC[N+]2(C)CCc3cc(OC)c(OC)cc3C2Cc2ccc(OC)c(OC)c2)cc1OC (stereo unspecified)
Recovery (Felis catus [1]): 5.9 min
Duration (Felis catus [3]): 19.4 min
ED50 (Felis catus [6]): 0.1 µmol/kg
ED50 (Felis catus [15]): 1.6 µmol/kg
Onset (Felis catus [9]): 5.8 min

EC50 (Gallus gallus [18]; Gallus gallus, Muscle tissue, read-out: ED50 (the source's name)): > 390000 nM
SMILES: C[N+](C)(C)CC(=O)NCC(=O)NCC[N+]1(C)CCOCC1

More lines, now with the values behind:

SMILES: C=CC[N+]1([C@H]2C[C@H]3[C@@H]4CC[C@H]5C[C@H](O)[C@@H](N6CCOCC6)C[C@]5(C)[C@H]4CC[C@]3(C)[C@H]2OC(C)=O)CCCC1 [ROCURONIUM]
Recovery (Felis catus [1]): 2.9 min
Recovery (Monkey [2]): 5 min
ED50 (Felis catus [11]): 0.25 µmol/kg
pCB50 (Gallus gallus [12]): 6.12
Duration (Felis catus [3]): 8.3 min
EC50 [13]: 760 nM
Duration (Monkey [4]): 13.6 min
ED50 (Felis catus [14]): 0.16 µmol/kg
ED50 (Felis catus [15]): 2.17 µmol/kg
Onset (Monkey [8]): 3.1 min
Onset (Felis catus [9]): 2 min

SMILES: O=C(C[N+]1(Cc2ccc([N+](=O)[O-])cc2)CCCCC1)NC(Cc1ccccc1)C(=O)NCC[N+]1(Cc2ccc([N+](=O)[O-])cc2)CCOCC1.[Br-].[Br-] (stereo unspecified)
ED50 (Felis catus [16]): > 11.2 µmol/kg
ED50 (Felis catus [17]): 0.8 µmol/kg
ED50 (Felis catus [6]): 10.1 µmol/kg
ED50 (Gallus gallus [18]): 19800 nM

SMILES: CC(=O)O[C@H]1C[C@@H]2CC[C@@H]3[C@H](CC[C@@]4(C)[C@H]3C[C@H]([N+]3(C)CCCCC3)[C@@H]4OC(C)=O)[C@@]2(C)C[C@@H]1[N+]1(C)CCCCC1 [PANCURONIUM]
Recovery (Felis catus [1]): 4 min
ED50 (Felis catus [11]): 0.03 µmol/kg
pCB50 (Gallus gallus [12]): 6.7
Duration (Felis catus [3]): 11.7 min
EC50 [13]: 200 nM
ED50 (Felis catus [15]): 0.07 µmol/kg
Onset (Felis catus [9]): 4.1 min

SMILES: C[N+]1(CCNC(=O)C(Cc2ccccc2)NC(=O)C[N+]2(C)CCCCC2)CCOCC1 (stereo unspecified)
pCB50 (Gallus gallus [12]): 3.39
EC50 [19]: 407000 nM
